FXIa inh 1536 – blocks human coagulation factor XIa protease activity. inhibition, % at 5 µM. P03951. AID 798. purified FXIa, Boc-Glu-Ala-Arg-AMC fluorogenic substrate. 0.14% of 220,000 active;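 active = inhibition of at least 40%; inactive = inhibition below 40%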;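 also: fluorescence of freed AMC excited at 355 nm; 0% = enzyme without compound and 100% = no enzyme blank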
Target sequence (P03951 19-387 limits assumed): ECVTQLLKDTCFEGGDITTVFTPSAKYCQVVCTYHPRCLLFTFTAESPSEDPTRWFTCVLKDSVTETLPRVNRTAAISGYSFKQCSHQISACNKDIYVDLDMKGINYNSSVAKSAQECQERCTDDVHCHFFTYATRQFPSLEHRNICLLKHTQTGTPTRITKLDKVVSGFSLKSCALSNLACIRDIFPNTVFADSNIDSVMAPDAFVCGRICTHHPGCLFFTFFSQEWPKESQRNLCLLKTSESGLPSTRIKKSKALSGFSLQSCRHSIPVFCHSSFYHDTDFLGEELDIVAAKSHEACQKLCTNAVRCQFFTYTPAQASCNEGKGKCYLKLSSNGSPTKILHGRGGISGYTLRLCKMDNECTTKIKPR
Target sequence (P03951 388-625 limits assumed): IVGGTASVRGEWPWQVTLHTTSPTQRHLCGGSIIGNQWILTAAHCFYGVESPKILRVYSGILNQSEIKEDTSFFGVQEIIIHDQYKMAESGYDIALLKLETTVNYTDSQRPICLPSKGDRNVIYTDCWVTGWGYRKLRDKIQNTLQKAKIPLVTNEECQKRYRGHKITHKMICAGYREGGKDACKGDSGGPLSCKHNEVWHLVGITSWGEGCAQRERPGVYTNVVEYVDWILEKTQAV
Thrombin inh – inhibitors of human thrombin | alpha-thrombin, Boc-VPR-AMC fluorogenic substrate cleavage | AID 1046 | inhibition, % at 5 µM | 0.26% of 220,000 active | P00734;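 active = inhibition at or above 40%; inactive = inhibition below 40%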;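 also: 0% = enzyme with no compound and 100% = wells without enzyme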
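System: human alpha-thrombin protein; Compound dosing: one concentration per compound, 5 µM, with 0.2% DMSO; Timing: reaction at room temperature; Technique: AMC fluorescence, 355/460 nm; Controls: enzyme without compound as high, wells lacking enzyme as low.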
EP2 mod – EP2 receptor (human) modulation; P43116; EP2-expressing cells, cAMP HTRF FRET, PGE2 co-stimulation; induction, % at 25 µM; 0.83% of 260,000 active;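 active = compounds whose cAMP rise, as percent of the full-agonist control response, exceeds 60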;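 also: rat C6 glioma line stably carrying human EP2 under a CMV promoter; the protocol text gives 20 µM as final concentration; 100% = response of wells given 1 µM PGE2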
FXIIa inh – factor XIIa (human) inhibition; purified FXIIa, Boc-QGR-AMC fluorogenic substrate, 2 h; inhibition, % at 5 µM; 0.3% of 220,000 active; AID 800; in the data active = inhibition above about 40%;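 also: 0% = enzyme with no compound and 100% = blank without enzyme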
KLK5 inh – blocks human kallikrein 5 protease activity | inhibition, % at 5 µM | recombinant hK5, fluorogenic AMC substrate cleavage | AID 873 | 0.59% of 210,000 active | Q9Y337;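 active = inhibition of 40% or more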;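 also: 0% = enzyme controls without compound and 100% = no-enzyme blanks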
PGE2 EP2 inh – EP2 receptor (human) inhibition; C6 glioma cells expressing human EP2, cAMP TR-FRET; cells stimulated with saturating PGE2; P43116; inhibition, % at 25 µM; 0.52% of 260,000 active;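 active = percent inhibition above 40 after rounding to a whole number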;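 also: rat C6 glioma host cells with rolipram phosphodiesterase inhibitor present; the protocol text gives 20 µM as final concentration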
* hit, by the source's call; x = not tested or not shown; ! = not confirmed by another sample. Most compounds without a hit are left out; they make up all but 2.1% or so of the library.

SMILES	FXIa inh 1536	Thrombin inh	EP2 mod	FXIIa inh	KLK5 inh	PGE2 EP2 inh
Cc1cc(N/N=C/c2ccccc2O)nc(N2CCOCC2)n1	-5.5	-5.2	-39.4	-1.8	1.0	6.8
CCc1nccn1C(=O)c1cnn2c(C(F)F)cc(-c3ccc(C)cc3)nc12	-1.6	77.2*	-6.3	3.0	-23.9	18.1
COc1ccccc1CN(Cc1cc2c(C)cc(C)cc2[nH]c1=O)C(=O)NC1CCCCC1	x	x	16.5	x	x	16.7
COC(=O)[C@H](Cc1ccccc1)NC(=O)O[C@H]1C(=O)c2ccc(OC)cc2O[C@@H]1c1ccc2c(c1)OCO2	-2.0	-4.1	0.1	3.9	-12.4	50.9*
COc1cc(NC(=O)c2cccs2)c(OC)cc1NC(=O)Nc1cccc(Cl)c1	x	x	-80.8	x	x	6.7
CCn1cc(C(=O)N[C@@H](C)Cn2nnc3ccccc32)cn1	x	x	-9.4	x	x	13.4
CS(=O)(=O)c1ccc2nc(NC(=O)c3ccc(NS(=O)(=O)c4cccc([N+](=O)[O-])c4)cc3)sc2c1	3.8	52.5*	-9.7	11.6	3.5	9.7
CCOc1ccccc1NC(=O)C(NCC1CCCCC1)c1ccccc1 (stereo not given)	-6.3	-1.0	64.8*	-1.3	-13.9	9.1
C=C1C2CC[C@@]3(C)[C@H](c4ccoc4)OC(=O)C[C@]13O[C@H]1C[C@H](OC(C)=O)C(C)(C)[C@H](CC(=O)OC)[C@@]21C	x	x	20.9	x	x	11.4
COc1cc(NS(=O)(=O)c2ccc(NC(=S)NC(=O)c3sc4ccccc4c3Cl)cc2)nc(OC)n1	9.4	-0.9	-3.1	14.5	-26.1	126.3*
Cc1ccccc1-n1c(SCc2c(C)noc2C)nnc1-c1cccnc1	6.1	33.2	18.4	14.9	51.6*	1.0
Cc1ccc2c(c1)C(O)CC1(CCN(CC(O)c3ccc(Cl)c(Cl)c3)CC1)O2 (stereo not given)	x	x	-78.8	x	x	3.1
Cc1ccc(C(=O)ONc2ccc(N=O)cc2)cc1	7.5	1.4	-8.3	44.3*	-7.9	10.7
Cc1ccc(C)c(Cn2c(CO)nc3ccccc32)c1	6.9	16.5	30.3	-6.3	40.8*	9.5
O=[N+]([O-])c1ccc(NC(=S)NCCc2ccc(Cl)cc2)cc1	19.4	-0.4	-18.2	21.4	-8.4	73.8*
O=C(c1noc2c1CCc1ccccc1-2)N1CCOCC1	-9.3	0.6	8.1	-7.1	71.7*	1.9
O=C1C2=C(Nc3cc([N+](=O)[O-])ccc3N2)O[C@@H]1c1c[nH]c2ccc(COc3ccccc3)cc12	x	x	9.1	x	x	59.9*
CCNCCNc1ccc(Cl)cc1[N+](=O)[O-]	x	x	x	x	x	2.2
CC(C)C(c1nnnn1CC1CCCO1)N1CCN(Cc2ccccc2)CC1 (stereo not given)	x	x	13.1	x	x	5.3
ONC(=Nc1ccccc1Cl)c1ccccc1Cl	2.3	-0.9	70.7*	11.6	-0.5	6.7
COCCCNC(=O)c1cc2c(n(-c3ccc(Cl)cc3)c1=O)CC(C)(C)CC2=O	x	x	-7.6	x	x	7.4
Cc1ccc(-c2c[n+](CC(=O)Nc3nc(-c4ccccc4)cs3)c3n2CCC3)cc1	2.0	3.8	-37.1	5.3	1.9	5.5
Cn1c2c(c3ccccc31)CCSC2=O	10.9	-0.3	6.1	71.5*	2.4	8.7
O=C(N/N=C/c1c[nH]c2ccccc12)c1cc(-c2cccc3ccccc23)n[nH]1	6.6	43.5*	-3.3	-4.1	25.3	11.5
COc1ccc(NC(=O)CCSc2ccc3ccccc3n2)cc1	6.1	-4.2	-29.7	10.9	-12.2	8.0
SMILES	FXIa inh 1536	Thrombin inh	EP2 mod	FXIIa inh	KLK5 inh	PGE2 EP2 inh
O=C(Nc1ccc(Nc2ccc3c(c2)C(=O)c2ccccc2C3=O)c2c1C(=O)c1ccccc1C2=O)c1ccccc1	x	x	-14.5	x	x	44.5*
COC(=O)C1=C(C)NC(=O)C1(NC(=O)c1ccncc1)C(F)(F)F (stereo not given)	-5.2	1.9	10.1	-3.1	-18.6	7.9
Cc1ccsc1C(=O)NNC(=O)C1CCCCC1C(=O)O (stereo not given)	-5.4	-6.1	17.2	1.2	-5.6	5.2
O=c1c2snc(-c3ccc(F)cc3)c2ncn1Cc1ccc(F)cc1	x	x	-44.9	x	x	8.4
NCC(O)c1ccc(O)c(O)c1 (stereo not given)	x	x	66.4*	x	x	8.7
CCCOc1ccccc1C1C2=C(CCCC2=O)N(C)C2=C1C(=O)CCC2	x	x	-6.5	x	x	7.1
O=C1CC(N2CCC(c3nc4ccccc4[nH]3)CC2)C(=O)N1 (stereo not given)	x	x	-15.9	x	x	11.6
O=C(Nc1cccc2ccccc12)N1CCCN(c2c(Cl)cncc2Cl)CC1	-1.1	-2.2	-60.5	3.1	-2.1	40.6*
O=C(c1ccco1)N1CCC(n2cnc3cccnc32)CC1	x	x	3.2	x	x	0.6
COc1cccc(NC(=O)Cc2ccccc2)c1	1.4	2.4	-6.5	11.9	-11.4	11.5
O=C(NCCc1ccc2c(c1)OCCO2)c1ccc([N+](=O)[O-])cc1Cl	10.7	3.8	-70.4	9.6	40.5*	4.8
Cc1cc2ccccc2n2c(=O)n(CC(C)NC(=O)CCCN3CCCC3=O)nc12 (stereo not given)	x	x	-11.0	x	x	2.5
NS(=O)(=O)c1ccc(NCc2cnc3ccccc3c2)cc1	x	x	8.5	x	x	7.4
Cc1cc(O)c(-c2cc(O)c(C)cc2O)cc1O	11.9	-1.9	-28.0	6.8	-4.2	134.1*
CC(=O)NC1CSCC1OC(C)=O (stereo not given)	10.1	32.4	33.1	23.1	67.1*	6.4
COc1ccc2c(CC(=O)O)cc(=O)oc2c1	-0.3	-4.2	20.3	2.0	1.2	6.6
CCCCOC(=O)CSCC(=O)N1N=C(c2cccs2)CC1c1ccc(F)cc1 (stereo not given)	-10.9	2.0	37.4	4.4	-5.3	50.0*
C=CCOc1ccccc1NC(=O)Cn1cnc2sc(C)cc2c1=O	x	x	-5.1	x	x	9.7
COC(=O)C(C)NC(=O)C1CCCN1S(=O)(=O)c1cc(C)c(Cl)cc1C (stereo not given)	5.5	17.1	8.0	48.3*	48.9*	6.9
CC(C)NCC(O)c1cc(O)cc(O)c1 (stereo not given)	-6.1	-1.3	81.0*!	1.3	-4.6	20.8
COc1ccc(-n2c3c(cc(C(=O)N4CCC(C)CC4)c2=O)C(=O)CC(C)(C)C3)cc1	1.4	-6.2	-0.3	8.6	-0.9	7.3
CCOC(=O)C(=CNc1cc(C)ccc1-n1cccc1)C(=O)OCC	3.7	1.3	64.7*	8.2	1.5	3.8
CCc1nc(SCC(=O)Nc2nc(-c3ccc(OC)cc3)cs2)c2ccccc2n1	x	x	36.9	x	x	10.3
CC(=O)C1=C(C)NC(SCC(=O)c2ccc(-c3ccccc3)cc2)=C(C#N)C1c1cccnc1 (stereo not given)	-2.3	1.1	-21.9	12.5	8.5	49.4*
Cn1c(SCC(=O)Nc2ccccc2C(F)(F)F)nc2sc3c(c2c1=O)CCCC3	x	x	18.9	x	x	5.0
Cn1c(SCC(=O)NC(C)(C)C)nnc1-c1ccc(C(C)(C)C)cc1	17.3	18.3	12.3	9.1	41.5*	6.5

Bioassay records: PubChem, several laboratories
